Assay results: ChEMBL document CHEMBL3525979, “Combined contributions of impaired hepatic CYP2C11 and intestinal breast cancer resistance protein activities and expression to increased oral glibenclamide exposure in rats with streptozotocin-induced diabetes mellitus” (Drug Metab Dispos, 2012)

Columns and labels:
Jejunum [1] = test: Drug absorption in normal Sprague-Dawley rat jejunum assessed as 200 uM BCRP inhibitor novobiocin-mediated increase in apparent effective permeability at 10 ug/ml measured at 45 mins of perfusion; format: ADME, tissue-based; set-up: scale not given: the % may be the effect or the level left; settings: 0.75 h
How it was run: (§1)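 Normal rats underwent in situ single-pass jejunal perfusion: saline preperfusion at 0.2 mL/min, 37 °C, for 20 min, then K-H buffer with GLB 10 μg/mL with or without novobiocin 50 or 200 μM. Effluent was collected every 15 min. Peff (cm/min) was calculated from GLB loss and the absorptive area of the segment; n=5.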

[2] = Drug excretion in bile of insulin treated Sprague-Dawley rat model of streptozotocin-induced diabetes mellitus at 10 mg/kg, po by HPLC method; format: ADME, organism-based; set-up: dose 10 mg/kg, route oral; settings: read-out: Drug excretion
How it was run: (§2)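 STZ-diabetic (65 mg/kg i.p.), insulin-treated or control rats were dosed with GLB 10 mg/kg orally on day 35 after overnight fast. Urine and feces were collected in metabolic cages at 6-h intervals to 36 h. For bile, the common bile duct was cannulated under pentobarbital and bile collected to 12 h. GLB measured by HPLC-fluorescence and expressed as % of dose.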

[3] = Drug excretion in feces of insulin treated Sprague-Dawley rat model of streptozotocin-induced diabetes mellitus at 10 mg/kg, po by HPLC method; format: ADME, organism-based; set-up: dose 10 mg/kg, route oral; settings: faeces, read-out: Drug excretion; how it was run: as §2
Liver microsome [4] = test: Drug metabolism in insulin treated streptozotocin-induced diabetes mellitus Sprague-Dawley rat liver microsomes assessed as compound level at 4 uM after 60 mins (reference value: 2.06 +/- 0.27 ug/ml); format: ADME; settings: 1 h
[5] = AUC (0 to t) in Sprague-Dawley rat model of streptozotocin-induced diabetes mellitus at 10 mg/kg, po by HPLC method; format: ADME, organism-based; set-up: dose 10 mg/kg, route oral; settings: in vivo
How it was run: (§3)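 Sprague-Dawley rats: diabetes induced by STZ 65 mg/kg i.p. in citrate buffer pH 4.5 (fasting glucose >11.1 mM at day 7). Insulin group received protamine zinc insulin 5 U/kg s.c. twice daily for 4 weeks. On day 35, overnight-fasted rats got GLB 10 mg/kg orally in 0.5% CMC-Na. Plasma GLB measured by HPLC with fluorescence detection (ex 308/em 360 nm). Non-compartmental analysis; n=6-7.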

Liver microsome [6] = test: Drug metabolism in normal Sprague-Dawley rat liver microsomes assessed as compound level at 4 uM after 60 mins (reference value: 2.06 +/- 0.12 ug/ml); format: ADME; settings: 1 h
[7] = Terminal elimination half life in normal Sprague-Dawley rat at 10 mg/kg, po by HPLC method; format: ADME, organism-based; set-up: dose 10 mg/kg, route oral; settings: in vivo, read-out: beta t1/2 (converted)
How it was run: (§4)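 Rats given STZ 65 mg/kg i.p. in citrate buffer pH 4.5 (controls got buffer); diabetic if fasting glucose >11.1 mM at day 7; insulin group got protamine zinc insulin 5 U/kg s.c. twice daily for 4 weeks. On day 35, overnight-fasted rats dosed orally with 10 mg/kg in 0.5% CMC-Na; plasma by ethyl acetate extraction, HPLC fluorescence (ex 308/em 360 nm); non-compartmental analysis; n=6-7, mean ± S.D.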

[8] = AUC (0 to t) in insulin treated Sprague-Dawley rat model of streptozotocin-induced diabetes mellitus at 10 mg/kg, po by HPLC method; format: ADME, organism-based; set-up: dose 10 mg/kg, route oral; settings: in vivo; how it was run: as §3
[9] = Drug excretion in urine of insulin treated Sprague-Dawley rat model of streptozotocin-induced diabetes mellitus at 10 mg/kg, po by HPLC method; format: ADME, organism-based; set-up: dose 10 mg/kg, route oral; settings: read-out: Drug excretion; how it was run: as §2
[10] = Oral clearance in insulin treated Sprague-Dawley rat model of streptozotocin-induced diabetes mellitus at 10 mg/kg, po by HPLC method; format: ADME, organism-based; set-up: dose 10 mg/kg, route oral; settings: in vivo; how it was run: as §4
[11] = AUC (0 to 60 mins) in streptozotocin-induced diabetes mellitus Sprague-Dawley rat liver microsomes at 4 uM after 60 mins; format: ADME; set-up: dose 4 uM, time < 1 hr
How it was run: (§5)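 Liver microsomes (0.5 mg/mL protein) from control, STZ-diabetic or insulin-treated diabetic rats, 0.01 M phosphate buffer pH 7.4, 4 μM GLB (methanol <1%); 5 min preincubation at 37 °C, started with NADPH regenerating system. Stopped with 1 M HCl at 0, 5, 15, 30, 45, 60 min. GLB depletion measured by HPLC-fluorescence. AUC by linear trapezoid; Clapp = initial dose/AUC0-t; t1/2 = 0.693/terminal slope. Triplicate incubations; 4-5 rats.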

[12] = Oral clearance in Sprague-Dawley rat model of streptozotocin-induced diabetes mellitus at 10 mg/kg, po by HPLC method; format: ADME, organism-based; set-up: dose 10 mg/kg, route oral; settings: in vivo; how it was run: as §3
[13] = Terminal elimination half life in Sprague-Dawley rat model of streptozotocin-induced diabetes mellitus at 10 mg/kg, po by HPLC method; format: ADME, organism-based; set-up: dose 10 mg/kg, route oral; settings: in vivo, read-out: beta t1/2 (converted); how it was run: as §4
[14] = Drug excretion in feces of Sprague-Dawley rat model of streptozotocin-induced diabetes mellitus at 10 mg/kg, po by HPLC method; format: ADME, organism-based; set-up: dose 10 mg/kg, route oral; settings: faeces, read-out: Drug excretion; how it was run: as §2
Liver microsome [15] = test: Apparent hepatic clearance in insulin treated streptozotocin-induced diabetes mellitus Sprague-Dawley rat liver microsomes assessed per mg protein at 4 uM after 60 mins; format: ADME; settings: 1 h; how it was run: as §5
[16] = Apparent oral volume of distribution in Sprague-Dawley rat model of streptozotocin-induced diabetes mellitus at 10 mg/kg, po by HPLC method; format: ADME, organism-based; set-up: dose 10 mg/kg, route oral; settings: in vivo; how it was run: as §3
Jejunum [17] = test: Drug absorption in normal Sprague-Dawley rat jejunum assessed as 200 uM BCRP inhibitor novobiocin-mediated increase in apparent effective permeability at 10 ug/ml measured at 90 mins of perfusion; format: ADME, tissue-based; set-up: scale not given: the % may be the effect or the level left; settings: 1.5 h; how it was run: as §1
[18] = Tmax in Sprague-Dawley rat model of streptozotocin-induced diabetes mellitus at 10 mg/kg, po by HPLC method; format: ADME, organism-based; set-up: dose 10 mg/kg, route oral; settings: in vivo; how it was run: as §4
[19] = AUC (0 to infinity) in insulin treated Sprague-Dawley rat model of streptozotocin-induced diabetes mellitus at 10 mg/kg, po by HPLC method; format: ADME, organism-based; set-up: dose 10 mg/kg, route oral, time infinity; settings: in vivo; how it was run: as §3
Liver microsome [20] = test: Apparent hepatic clearance in normal Sprague-Dawley rat liver microsomes assessed per mg protein at 4 uM after 60 mins; format: ADME; settings: 1 h; how it was run: as §5
[21] = Drug excretion in bile of Sprague-Dawley rat model of streptozotocin-induced diabetes mellitus at 10 mg/kg, po by HPLC method; format: ADME, organism-based; set-up: dose 10 mg/kg, route oral; settings: read-out: Drug excretion; how it was run: as §2
[22] = Mean residence time in Sprague-Dawley rat model of streptozotocin-induced diabetes mellitus at 10 mg/kg, po by HPLC method; format: ADME, organism-based; set-up: dose 10 mg/kg, route oral; settings: in vivo; how it was run: as §3
Liver microsome [23] = test: Drug metabolism in streptozotocin-induced diabetes mellitus Sprague-Dawley rat liver microsomes assessed as compound level at 4 uM after 60 mins (reference value: 2.0 +/- 0.13 ug/ml); format: ADME; settings: 1 h
[24] = Apparent oral volume of distribution in insulin treated Sprague-Dawley rat model of streptozotocin-induced diabetes mellitus at 10 mg/kg, po by HPLC method; format: ADME, organism-based; set-up: dose 10 mg/kg, route oral; settings: in vivo; how it was run: as §3
[25] = Oral clearance in normal Sprague-Dawley rat at 10 mg/kg, po by HPLC method; format: ADME, organism-based; set-up: dose 10 mg/kg, route oral; settings: in vivo; how it was run: as §4

Question: For `COc1ccc(Cl)cc1C(=O)NCCc1ccc(S(=O)(=O)NC(=O)NC2CCCCC2)cc1` [GLYBURIDE], which Activity (Jejunum [1]) is on record?
Answer: Its Activity is 25%.

Question: What about the dose excreted [2] of the same compound?
Answer: Its dose excreted is 0.018%.

Question: What about the dose excreted [3] of the same compound?
Answer: Its dose excreted is 50%.

Question: What about the Drug uptake (Liver microsome [4]) of the same compound?
Answer: Its Drug uptake is 0.09 µg/mL.

Question: What about the AUC(0-t) [5] of the same compound?
Answer: The AUC(0-t) was 13.3 µg·h/mL.

Question: What about the Drug uptake (Liver microsome [6]) of the same compound?
Answer: Its Drug uptake is 0.07 µg/mL.

Question: And the half-life [7]?
Answer: Its half-life is 4.55 h.

Question: And the AUC(0-t) [8]?
Answer: The AUC(0-t) was 2.38 µg·h/mL.

Question: What about the dose excreted [9] of the same compound?
Answer: Its dose excreted is 0.019%.

Question: What about the CL/F [10] of the same compound?
Answer: Its CL/F is 3.98 L/h/kg.

Question: What about the AUC(0-t) at 1 h, 4 µM [11] of the same compound?
Answer: The AUC(0-t) at 1 h, 4 µM was 0.916 µg·h/mL.

Question: What about the CL/F [12] of the same compound?
Answer: The CL/F was 0.72 L/h/kg.

Question: And the half-life [13]?
Answer: The half-life was 5.11 h.

Question: What about the dose excreted [14] of the same compound?
Answer: The dose excreted was 40%.

Question: And the CLH(app) (Liver microsome [15])?
Answer: Its CLH(app) is 176 µL/min/mg.

Question: And the Vd/F [16]?
Answer: Its Vd/F is 6.36 L/kg.

Question: What about the Activity (Jejunum [17]) of the same compound?
Answer: Its Activity is 32%.

Question: What about the Tmax [18] of the same compound?
Answer: Its Tmax is 7.2 h.

Question: What about the AUC(0-inf) [19] of the same compound?
Answer: The AUC(0-inf) was 3 µg·h/mL.

Question: And the CLH(app) (Liver microsome [20])?
Answer: The CLH(app) was 205 µL/min/mg.

Question: And the dose excreted [21]?
Answer: Its dose excreted is 0.097%.

Question: What about the MRT [22] of the same compound?
Answer: The MRT was 9.28 h.

Question: And the Drug uptake (Liver microsome [23])?
Answer: Its Drug uptake is 0.52 µg/mL.

Question: What about the Vd/F [24] of the same compound?
Answer: Its Vd/F is 36.8 L/kg.

Question: And the CL/F [25]?
Answer: The CL/F was 3.93 L/h/kg.
